Columns and labels:
[1] = Aqueous solubility of the compound by UV-vis absorption spectroscopic analysis; assay type: physicochemical
[2] = system: HepG2; assay: Cytotoxicity against human HepG2 cells assessed as growth inhibition after 72 hrs by MTT assay; assay type: functional, cell-based; settings: HepG2, 72 h
[3] = system: SGC-7901; assay: Cytotoxicity against human SGC7901 cells assessed as growth inhibition after 72 hrs by MTT assay; assay type: functional, cell-based; settings: SGC-7901, 72 h
[4] = Antioxidant activity assessed as galvinoxyl free radical scavenging activity; assay type: functional
[5] = Antioxidant activity assessed as galvinoxyl free radical scavenging activity at 1 uM relative to control; assay type: functional
[6] = Antioxidant activity assessed as galvinoxyl free radical scavenging activity at 2 uM relative to control; assay type: functional
[7] = Antioxidant activity assessed as galvinoxyl free radical scavenging activity at 10 uM relative to control; assay type: functional
[8] = Antioxidant activity assessed as galvinoxyl free radical scavenging activity at 20 uM relative to control; assay type: functional
[9] = Antioxidant activity assessed as galvinoxyl free radical scavenging activity at 100 uM relative to control; assay type: functional
[10] = system: Radical scavenging activity; assay: Antioxidant activity assessed as DPPH free radical scavenging activity; assay type: functional
[11] = system: Radical scavenging activity; assay: Antioxidant activity assessed as DPPH free radical scavenging activity at 1 uM relative to control; assay type: functional
[12] = system: Radical scavenging activity; assay: Antioxidant activity assessed as DPPH free radical scavenging activity at 2 uM relative to control; assay type: functional
[13] = system: Radical scavenging activity; assay: Antioxidant activity assessed as DPPH free radical scavenging activity at 10 uM relative to control; assay type: functional
[14] = system: Radical scavenging activity; assay: Antioxidant activity assessed as DPPH free radical scavenging activity at 20 uM relative to control; assay type: functional
[15] = system: Radical scavenging activity; assay: Antioxidant activity assessed as DPPH free radical scavenging activity at 100 uM relative to control; assay type: functional
[16] = system: HepG2; assay: Cell cycle arrest in human HepG2 cells assessed as accumulation at G2/M phase at 30 uM after 12 hrs by propidium iodide staining-based FACS flow cytometric analysis (reference value: 33.98%); assay type: functional
[17] = system: HepG2; assay: Cell cycle arrest in human HepG2 cells assessed as accumulation at S phase at 30 uM after 12 hrs by propidium iodide staining-based FACS flow cytometric analysis (reference value: 22.47%); assay type: functional
[18] = system: HepG2; assay: Cell cycle arrest in human HepG2 cells assessed as accumulation at G0/G1 phase at 30 uM after 12 hrs by propidium iodide staining-based FACS flow cytometric analysis (reference value: 22.94%); assay type: functional
[19] = system: HCT-116; assay: Cytotoxicity against human HCT116 cells assessed as growth inhibition after 72 hrs by MTT assay; assay type: functional, cell-based; settings: HCT-116, 72 h
[20] = system: A549; assay: Cytotoxicity against human A549 cells assessed as growth inhibition after 72 hrs by MTT assay; assay type: functional, cell-based; settings: A549, 72 h
[21] = system: HCT-116; assay: Ratio of curcumin IC50 to compound IC50 for human HCT116 cells; assay type: functional
[22] = system: HepG2; assay: Ratio of curcumin IC50 to compound IC50 for human HepG2 cells; assay type: functional
[23] = Stability of the compound in phosphate-buffered solution assessed as drug degradation under daylight condition at […] measured within 120 mins by UV-vis absorption spectroscopic analysis in presence of FBS; assay type: physicochemical; settings: buffer, 2 h
How it was run: (§1)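 Absorbance at 410 nm followed over time in phosphate-buffered solution (pH 7.4) under daylight, without or with 0.1% FBS; stability expressed as A/A0 relative to the 0 min reading.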

[24] = Stability of the compound in phosphate-buffered solution assessed as drug degradation under daylight condition at […] measured within 120 mins by UV-vis absorption spectroscopic analysis in absence of FBS; assay type: physicochemical; settings: buffer, 2 h; how it was run: as §1

Row | SMILES | IC50 [2] | IC50 [3] | IC50 [4] | Activity [5] | Activity [6] | Activity [7] | Activity [8] | Activity [9] | IC50 [10] | Activity [11] | Activity [12] | Activity [13] | Activity [14] | Activity [15] | IC50 [19] | IC50 [20] | Stability [23] | Stability [24] | other results
1 | CN(C)Cc1cc(/C=C2\CCC/C(=C\c3ccc(O)c(CN(C)C)c3)C2=O)ccc1O.Cl.Cl | – | – | – | – | – | – | – | – | – | – | – | – | – | – | – | – | – | – | solubility [1]: 303 mg/mL
2 | COc1cc(/C=C/C(=O)CC(=O)/C=C/c2ccc(O)c(C[N+](C)(C)C)c2)ccc1O | 126 µM | 321 µM | – | – | – | – | – | – | – | – | – | – | – | – | – | – | – | – | –
3 | COc1cc(/C=C/C(=O)CC(=O)/C=C/c2ccc(O)c(OC)c2)ccc1O [CURCUMIN] | 78.7 µM | 29 µM | > 100 µM | 4.6% | 5.8% | 13.7% | 22.2% | 45% | 26.5 µM | 0.3% | 2.4% | 23.1% | 42% | 87.2% | 41.5 µM | 32.2 µM | – | – | Activity [16]: 50.2%; Activity [17]: 29.33%; Activity [18]: 20.46%
4 | CN(C)Cc1cc(/C=C2\CC/C(=C\c3ccc(O)c(CN(C)C)c3)C2=O)ccc1O | 43.6 µM | 57.3 µM | 45 µM | 3.8% | 13.3% | 30.6% | 46.8% | 71.8% | 2.3 µM | 24.8% | 54% | 67.4% | 86.8% | 90.4% | 142 µM | 78.1 µM | – | – | –
5 | COc1cc(/C=C2\CC/C(=C\c3cc(CN(C)C)c(O)c(OC)c3)C2=O)cc(CN(C)C)c1O | 46.2 µM | – | 56.3 µM | 8.6% | 12.8% | 35.3% | 48% | 58.6% | 1.8 µM | 38.6% | 47.9% | 50.9% | 82% | 88.6% | 24.4 µM | – | – | – | –
6 | CN(C)Cc1cc(/C=C2\CCC/C(=C\c3cc(CN(C)C)c(O)c(CN(C)C)c3)C2=O)ccc1O | 49.5 µM | 45.3 µM | 65.9 µM | 13.4% | 21.3% | 36.5% | 38.7% | 52.3% | 2 µM | 25.9% | 54.5% | 66.6% | 85.7% | 90.3% | 64.7 µM | 35.5 µM | – | – | –
7 | COc1cc(/C=C/C(=O)CC(=O)/C=C/c2ccc(O)c(CN(C)C)c2)ccc1O | 5.2 µM | 23.5 µM | 66.6 µM | 0% | 3.1% | 16.5% | 37.8% | 51.9% | 18.6 µM | 1.1% | 5% | 23.4% | 51.7% | 91.2% | 3.7 µM | 20.2 µM | Unstable | Unstable | Ratio IC50 [21]: >10; Ratio IC50 [22]: >10; Activity [16]: 24.97%; Activity [17]: 45.63%; Activity [18]: 29.4%
8 | CN(C)Cc1cc(/C=C/C(=O)/C=C/c2ccc(O)c(CN(C)C)c2)ccc1O.Cl.Cl | – | – | – | – | – | – | – | – | – | – | – | – | – | – | – | – | – | – | solubility [1]: 368 mg/mL
9 | CN(C)Cc1cc(/C=C2\CCC/C(=C\c3ccc(O)c(CN(C)C)c3)C2=O)ccc1O | – | – | – | – | – | – | – | – | – | – | – | – | – | – | – | – | Stable | Stable | –
10 | COc1cc(/C=C2\CCC/C(=C\c3cc(CN(C)C)c(O)c(OC)c3)C2=O)cc(CN(C)C)c1O | 24.3 µM | 25.8 µM | 16.3 µM | 8.3% | 21.1% | 38.9% | 52.9% | 58.9% | 4.8 µM | 24.7% | 40.1% | 55% | 82.8% | 86.3% | 65.9 µM | 51.8 µM | Stable | Stable | –

Source: ChEMBL document CHEMBL2390868, “Design and synthesis of dimethylaminomethyl-substituted curcumin derivatives/analogues: potent antitumor and antioxidant activity, improved stability and aqueous solubility compared with curcumin” (Bioorg Med Chem Lett, 2013)
